# This is a sample that favours compounds with a hit; in the whole collection about 2.8% have one here.
# TNAP inh hiacc: TNAP (human) inhibition, high acceptor. 200,000 tested, 0.03% active. inhibition, % at 20 µM. purified TNAP, CDP-star luminescence, 1 M DEA. AID 1135;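 active = over 50% inhibition of tissue-nonspecific alkaline phosphatase at 20 µM in the single-dose screen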;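 also: plate controls were DMSO wells for no effect and EDTA-quenched wells as full inhibition for full effect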
# Target sequence (P05186 whole entry, looked up): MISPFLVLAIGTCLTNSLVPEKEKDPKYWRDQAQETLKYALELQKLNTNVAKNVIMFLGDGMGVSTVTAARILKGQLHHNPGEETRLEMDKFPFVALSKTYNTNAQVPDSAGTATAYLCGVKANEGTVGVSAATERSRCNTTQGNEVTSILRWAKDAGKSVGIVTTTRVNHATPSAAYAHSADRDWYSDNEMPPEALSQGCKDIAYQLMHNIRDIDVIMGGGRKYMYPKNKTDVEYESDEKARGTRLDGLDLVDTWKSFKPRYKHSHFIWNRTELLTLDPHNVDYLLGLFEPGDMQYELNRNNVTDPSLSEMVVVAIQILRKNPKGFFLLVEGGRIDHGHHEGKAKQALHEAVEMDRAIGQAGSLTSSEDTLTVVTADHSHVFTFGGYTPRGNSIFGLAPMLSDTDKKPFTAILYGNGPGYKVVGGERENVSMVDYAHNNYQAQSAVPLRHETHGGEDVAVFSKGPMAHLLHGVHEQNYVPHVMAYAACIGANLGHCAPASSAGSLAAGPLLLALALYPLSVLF
# TNAP inh no acc: inhibitors of human TNAP without phosphate acceptor. purified TNAP, CDP-star luminescence, 30 min. inhibition, % at 20 µM. 200,000 tested, 0.26% active;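 active = tissue-nonspecific alkaline phosphatase inhibition above about 50% at 20 µM in the single-dose screen, limit read from the data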;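 also: 0% = DMSO negative control and 100% = EDTA positive control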
# TNAP act hi DEA: activators of human TNAP at high phosphate acceptor concentration. 200,000 tested, under 10 active. P05186. activation factor at 20 µM. purified TNAP, CDP-star luminescence, 1 M DEA, 30 min; stronger effect = higher value; 0 = EDTA background, 1 = DMSO-only activity;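 active = activation factor at least 2 at 20 µM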
#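 Control set: EDTA negative control, DMSO positive control / Assay system: human TNAP / Quantity: TNAP 1/800 final / Evaluation: TNAP activation factor scaled between EDTA and DMSO control wells / Measured by: luminescent substrate turnover signal / Compound dosing: one dose, 20 µM / Times: 30 min enzyme reaction at room temperature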
# Yeast growth inh: chemicals that inhibit yeast BB579 growth in restrictive medium (lifespan-shortening candidates); S. cerevisiae BB579 growth, OD615, 48 h; inhibition, % at 10 µM; 140,000 tested, 0.51% active; AID 804;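 active = inhibition above a set limit, 3 SD over the mean compound inhibition, cut at about 44% in these data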
#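 System: Saccharomyces cerevisiae DeaD strain BB579, replicative lifespan model yeast | Buffer or medium: Restrictive glucose-based CSMM-D medium | Times: 4 h preincubation and 48 h exposure at 30 °C | Detection: OD615 turbidity measurement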
# RAM inhibit: blocks the yeast RAM network; S. cerevisiae dse1pr::URA3 reporter, 5-FOA growth OD615, 2 d; analog-sensitive cbk1-as2 kinase mutant strain; inhibition, % at 50 µM; 190,000 tested, 1.8% active;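 active = inhibition above a set limit, 3 SD over mean compound inhibition, cut at about 8.4% in these data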;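 also: 0% = DMSO-only wells with no growth and 100% = 10 µM 1-NA-PP1 full growth; inhibition rescues growth on 5-FOA so higher OD means more RAM inhibition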
# Yeast lifespan up: extends the lifespan of yeast. 130,000 tested, 0.68% active. inhibition of the nicotinamide effect, % at 10 µM. S. cerevisiae growth with nicotinamide, OD615; deaD strain in restrictive glucose medium;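 active = inhibition above a set limit, placed 3 SD over the median of all compounds, cut at about 26% in these data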;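 also: 0% = nicotinamide-treated wells and 100% = cells grown without nicotinamide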
#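 assay system = DeaD-strain S. cerevisiae | measured by = absorbance at 615 nm | probe or stimulus = nicotinamide 1.5 mM | buffer or medium = CSMM-D glucose medium, restrictive | times = 48 h at 30 °C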
# Starred values were filed as active, the others as inactive; nt = no result given.
SMILES,TNAP inh hiacc,TNAP inh no acc,TNAP act hi DEA,Yeast growth inh,RAM inhibit,Yeast lifespan up
CN1C(=O)C(O)(CC(=O)c2ccccc2O)c2cc(Br)ccc21 (stereo unspecified),1.2,-6.9,1,53.6*,-1.2,-9.9
COc1ccc(-c2nnc(COc3ccc4ccccc4c3)o2)cc1OC,-1.4,-6.3,1,-17.5,9.7*,-6.8
O=C1NN(c2ccccc2)C(=O)/C1=C\c1ccc(-c2cc([N+](=O)[O-])ccc2O)o1,44.2,51.8*,0.6,nt,4.1,nt
COc1ccc(C2NC(=O)NC(c3ccccc3)=C2c2nc3ccccc3s2)cc1 (stereo unspecified),5.8,13.1,0.9,-40.9,8.7*,-7.3
CCCCc1nc(SCC(=O)Nc2nnc(CCCC)s2)n[nH]1,-2.7,-55.6,1,nt,-0.6,nt
Cc1ccccc1N(CC(=O)Nc1ccccc1C(=O)NCc1ccco1)S(=O)(=O)c1ccccc1,5.2,-4.5,0.9,-61.4,7.4,9.9
c1ccc(Oc2cccc(NC3=NCCC3)c2)cc1,0.7,-4.0,1,-12.4,-1.2,-5.0
CCOC(=O)N=Nc1c(O)n(CC)c2ccccc12,-2.3,-10.7,1,-37.1,1.1,-6.0
O=C1[C@@H]2[C@H](Cc3ccc(O)cc3)N[C@]3(C(=O)Nc4ccccc43)[C@@H]2C(=O)N1c1ccc(F)cc1,-8.8,-11.1,1.1,-29.1,1.0,1.4
CCCN(CCC)CCNS(=O)(=O)c1ccc2c(c1)CCN2C(=O)C1CCC1,-5.8,-22.7,1.1,-68.6,2.1,-3.4
CCCCc1nc(SCC(=O)Nc2cc(C)on2)n[nH]1,-7.5,56.9*,1.1,-61.1,3.1,-3.3
Cc1ccc(/C=C/C(=O)c2ccccc(=O)c2O)cc1C,7.0,6.8,0.9,99.4*,1.5,-10.4
Cc1ccc(C)c(NNC(N)=S)c1,-3.2,3.2,1,nt,2.0,nt
Cc1nn(C)c(C)c1/C=N/NC(=O)CCn1nc(C)c([N+](=O)[O-])c1C,-2.2,-6.4,1,-5.8,1.2,-2.8
Cc1cc(C)c(C(=O)COC(=O)CCNS(=O)(=O)c2c(Cl)cccc2Cl)cc1C,-5.7,-7.8,1.1,-15.2,10.3*,5.0
COc1ccc(-c2[nH]ncc2-c2ccc3c(c2)OCCO3)c(O)c1,-5.5,-1.9,1.1,-10.4,10.1*,-19.6
COc1ccc(/C=C2\CN(Cc3ccccc3)C/C(=C\c3ccc(OC)cc3OC)C2=O)c(OC)c1,6.3,4.3,0.9,-44.6,2.4,-28.4
COc1ccc(CCNC(=O)c2ccccc2SC)cc1,-2.0,-14.1,1,nt,-0.2,nt
CSc1nc2c(c(C(F)(F)F)n1)CC(C)CC2 (stereo unspecified),-1.4,-9.1,1,-35.6,0.6,-17.5
COc1ccc(-c2[nH]ncc2CN2CCC(OCc3ccccc3)CC2)c(F)c1,-6.2,45.4,1.1,nt,-0.4,nt
COc1ccc2cc(C(c3nnnn3C3CCCC3)N3CCCCCC3)c3nnnn3c2c1 (stereo unspecified),-2.1,-11.3,1,-35.1,3.3,nt
Cc1nonc1NC(=O)CSc1nc(C2CCCCC2)nc2ccccc12,-2.5,-2.5,1,-33.0,5.8,61.3*
Cc1ccc(C(=O)C2C(=O)c3ccccc3C2=O)cc1,-2.1,-10.3,1,-43.7,-0.8,69.3*
O=C(O)CCCNc1cc(N2CCC3(CC2)OCCO3)c2noc3c2c1C(=O)c1ccccc1-3,14.1,28.8,0.9,-21.3,8.7*,13.9
CCCCOc1cccc(C2(C(=O)O)CCCC2)c1,-2.4,-8.7,1,-6.9,-1.3,28.1*
SMILES,TNAP inh hiacc,TNAP inh no acc,TNAP act hi DEA,Yeast growth inh,RAM inhibit,Yeast lifespan up
CCCCOc1ccccc1NC(=O)c1ccco1,-1.4,-18.7,1,-27.9,-0.2,-18.5
CCCCc1nn2c(N)c(/C=C3\C=Nc4ccccc43)c(=O)nc2s1,9.6,66.1*,0.9,-6.7,2.4,-0.5
CCCCOc1ccc(C2(C(=O)O)CCCC2)cc1,-4.3,-5.9,1,-11.5,3.5,8.5
O=C1c2cc([N+](=O)[O-])cc3cc([N+](=O)[O-])cc(c23)C(=O)N1c1ccccn1,4.7,-6.0,1,-16.1,0.7,31.6*
COc1cc(/C=C2\C(=O)N(c3ccc(NC(C)=O)cc3)N=C2c2ccccc2)ccc1O,42.5,54.8*,0.6,nt,3.7,nt
Cc1cc(C)c(NC(=O)COC(=O)CSc2ccc(Br)cc2C)c(C)c1,1.8,-0.7,1,-43.7,8.2,8.9
CC(C)(CO)NC(=O)Nc1ccc(Cl)c(Cl)c1,-3.2,-12.3,1,nt,-0.4,nt
CN(CC(O)CON=C1c2ccccc2-c2ccccc21)S(=O)(=O)c1ccc(Br)cc1 (stereo unspecified),-0.2,-13.0,1,-14.2,9.3*,-0.9
CCc1ccc(-c2cc(C(=O)N/N=C/c3ccco3)[nH]n2)cc1,-1.0,50.8*,1,nt,2.7,nt
O=C(CSc1cccc[n+]1[O-])c1cc2ccccc2o1,-4.9,-11.1,1,99.2*,-1.1,-10.5
CCOc1ccc(-c2[nH]ncc2Oc2ccccc2OCC)c(O)c1,-1.8,-9.5,1,25.5,3.7,-14.8
Cc1c(NC(=O)c2ccc(F)cc2)c(=O)n(-c2ccccc2)n1C,-5.4,-18.5,1.1,-14.7,2.6,-3.5
O=S(Cc1cc(Oc2ccccc2)nc(-c2ccccc2)n1)c1ccccc1 (stereo unspecified),-2.8,-9.6,1,-45.7,7.2,-17.9
O=C(/C(=C/c1ccccc1)n1cncn1)c1ccc(Cl)cc1Cl,3.8,-12.2,1,11.7,-0.8,48.5*
CN(Cc1ccccc1)S(=O)(=O)c1ccc2[nH]cc(C(=O)NCC3CCCO3)c(=O)c2c1 (stereo unspecified),-4.6,3.0,1,-34.5,8.7*,-14.6
N#C/C(=C\c1ccccc1)C(=O)N(c1ccccn1)C1CCCCC1,-4.6,-15.1,1,-39.7,1.4,62.9*
NS(=O)(=O)c1ccc(NC(=O)N2c3ccccc3Sc3ccccc32)cc1,8.4,5.6,0.9,-35.9,9.4*,-5.1
COc1c(Cl)ccc(Cl)c1C(=O)NC(=S)N1CCOCC1,-5.8,-10.0,1.1,nt,-0.1,nt
CSC1=N/C(=C\c2ccc(F)cc2)C(=O)S1,-3.8,-5.3,1,-54.9,2.3,-18.1
Cc1ccc(C)c(OCCCCn2cnc3ccccc3c2=O)c1,-2.3,-10.1,1,-1.8,-1.1,-21.0
Cc1cccc(OCc2nnc(SCC(=O)OC3CCCCC3)o2)c1,-5.7,-9.3,1.1,-12.8,10.2*,-11.2
